Measurements as given in ChEMBL document CHEMBL1165965, “Synthesis and structure-activity relationships of 1,2,3,4-tetrahydropyrido[2,3-b]pyrazines as potent and selective inhibitors of the anaplastic lymphoma kinase” (Bioorg Med Chem, 2010).

Assays:
[1] = target: Tyrosine-protein kinase receptor Tie-1 (Homo sapiens) (UniProt P35590); assay: Inhibition of TIE1 at 1 uM
[2] = test system: Tyrosine-protein kinase ABL1 (Homo sapiens), P00519 [Q252H]; assay: Inhibition of ABL1 Q252H mutant at 1 uM
Procedure, shortened: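 Ambit KINOMEscan screen at a single concentration across a 250–400 kinase panel, recorded as percent inhibition. Selectivity was expressed as S(90), the fraction of kinases inhibited >90%.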

[3] = target: T1, MAP/microtubule affinity-regulating kinase 4 (Homo sapiens) (UniProt Q96L34); assay: Inhibition of MARK4 at 1 uM
T1 sequence (whole entry): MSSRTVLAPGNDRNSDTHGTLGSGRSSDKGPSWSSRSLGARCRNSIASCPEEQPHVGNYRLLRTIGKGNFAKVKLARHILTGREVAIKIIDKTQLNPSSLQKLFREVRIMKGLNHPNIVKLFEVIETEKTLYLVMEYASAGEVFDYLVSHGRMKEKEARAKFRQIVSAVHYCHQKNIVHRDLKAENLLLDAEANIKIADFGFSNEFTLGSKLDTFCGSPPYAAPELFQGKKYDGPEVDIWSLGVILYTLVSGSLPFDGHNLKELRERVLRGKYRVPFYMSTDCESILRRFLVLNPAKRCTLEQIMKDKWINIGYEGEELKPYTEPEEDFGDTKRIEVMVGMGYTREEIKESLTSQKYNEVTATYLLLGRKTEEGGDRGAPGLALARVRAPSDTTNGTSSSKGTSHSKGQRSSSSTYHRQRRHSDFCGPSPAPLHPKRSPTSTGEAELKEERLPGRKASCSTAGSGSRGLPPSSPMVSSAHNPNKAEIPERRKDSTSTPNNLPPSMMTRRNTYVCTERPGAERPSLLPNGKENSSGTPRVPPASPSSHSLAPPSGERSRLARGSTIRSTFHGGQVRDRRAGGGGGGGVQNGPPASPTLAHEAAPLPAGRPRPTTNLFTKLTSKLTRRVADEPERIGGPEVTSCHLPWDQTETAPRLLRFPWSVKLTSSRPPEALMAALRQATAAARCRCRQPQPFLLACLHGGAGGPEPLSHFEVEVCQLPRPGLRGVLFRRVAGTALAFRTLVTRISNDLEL
Procedure, shortened: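 Kinase-panel screen using KINOMEscan technology, with 250–400 kinases per panel. Each compound was tested at a single concentration, and inhibition of each kinase was recorded. Selectivity was summarised as S(90), the fraction of kinases inhibited by more than 90%.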

[4] = target: T2, Serine/threonine-protein kinase DCLK1 (Homo sapiens) (UniProt O15075); assay: Inhibition of DCAMKL1 at 1 uM
T2 sequence (whole entry): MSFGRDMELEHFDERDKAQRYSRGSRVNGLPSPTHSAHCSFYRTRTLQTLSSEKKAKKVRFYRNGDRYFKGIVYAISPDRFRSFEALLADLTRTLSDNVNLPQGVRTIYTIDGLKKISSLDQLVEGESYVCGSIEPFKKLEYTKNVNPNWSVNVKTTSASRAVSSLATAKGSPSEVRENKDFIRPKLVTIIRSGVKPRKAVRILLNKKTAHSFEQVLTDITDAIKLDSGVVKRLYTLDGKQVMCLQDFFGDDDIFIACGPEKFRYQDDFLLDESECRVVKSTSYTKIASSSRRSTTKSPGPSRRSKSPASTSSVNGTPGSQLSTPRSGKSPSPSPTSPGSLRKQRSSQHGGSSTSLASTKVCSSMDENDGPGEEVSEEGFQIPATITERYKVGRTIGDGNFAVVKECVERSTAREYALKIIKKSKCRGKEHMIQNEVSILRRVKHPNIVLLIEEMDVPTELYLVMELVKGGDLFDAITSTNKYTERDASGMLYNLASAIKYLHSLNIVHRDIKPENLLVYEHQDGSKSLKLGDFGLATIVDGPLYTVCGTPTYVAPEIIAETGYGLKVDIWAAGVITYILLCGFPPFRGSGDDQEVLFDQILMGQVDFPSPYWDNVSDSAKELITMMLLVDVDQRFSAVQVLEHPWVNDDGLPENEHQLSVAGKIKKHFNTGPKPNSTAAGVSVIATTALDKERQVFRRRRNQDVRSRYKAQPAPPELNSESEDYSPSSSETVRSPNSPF

[5] = target: Tyrosine-protein kinase HCK (Homo sapiens) (UniProt P08631); assay: Inhibition of HCK at 1 uM
Tyrosine-protein kinase HCK (Homo sapiens), sequence (P08631 2-526 limits assumed): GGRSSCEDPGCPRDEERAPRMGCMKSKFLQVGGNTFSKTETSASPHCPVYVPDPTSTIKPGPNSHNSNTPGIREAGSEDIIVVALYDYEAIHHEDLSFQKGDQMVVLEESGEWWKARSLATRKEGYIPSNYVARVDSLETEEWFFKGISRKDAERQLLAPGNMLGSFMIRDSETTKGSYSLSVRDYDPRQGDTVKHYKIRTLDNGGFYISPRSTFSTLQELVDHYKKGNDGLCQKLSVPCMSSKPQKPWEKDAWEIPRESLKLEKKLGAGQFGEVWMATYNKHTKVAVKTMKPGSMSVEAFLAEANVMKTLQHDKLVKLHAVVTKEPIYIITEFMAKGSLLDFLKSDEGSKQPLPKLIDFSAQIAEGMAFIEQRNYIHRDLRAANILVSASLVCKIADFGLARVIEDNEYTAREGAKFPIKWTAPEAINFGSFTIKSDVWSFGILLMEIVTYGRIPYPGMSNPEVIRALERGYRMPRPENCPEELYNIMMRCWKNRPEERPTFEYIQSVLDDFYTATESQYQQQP
Procedure, shortened: (§1)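 Single-concentration screen on the Ambit KINOMEscan platform, run against a panel of 250–400 kinases. Per-kinase inhibition was also summarized as S(90), the fraction of kinases inhibited by more than 90%.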

[6] = target: Proto-oncogene tyrosine-protein kinase receptor Ret (Homo sapiens) (UniProt P07949); assay: Inhibition of RET at 1 uM
Proto-oncogene tyrosine-protein kinase receptor Ret (Homo sapiens), sequence (P07949 whole entry): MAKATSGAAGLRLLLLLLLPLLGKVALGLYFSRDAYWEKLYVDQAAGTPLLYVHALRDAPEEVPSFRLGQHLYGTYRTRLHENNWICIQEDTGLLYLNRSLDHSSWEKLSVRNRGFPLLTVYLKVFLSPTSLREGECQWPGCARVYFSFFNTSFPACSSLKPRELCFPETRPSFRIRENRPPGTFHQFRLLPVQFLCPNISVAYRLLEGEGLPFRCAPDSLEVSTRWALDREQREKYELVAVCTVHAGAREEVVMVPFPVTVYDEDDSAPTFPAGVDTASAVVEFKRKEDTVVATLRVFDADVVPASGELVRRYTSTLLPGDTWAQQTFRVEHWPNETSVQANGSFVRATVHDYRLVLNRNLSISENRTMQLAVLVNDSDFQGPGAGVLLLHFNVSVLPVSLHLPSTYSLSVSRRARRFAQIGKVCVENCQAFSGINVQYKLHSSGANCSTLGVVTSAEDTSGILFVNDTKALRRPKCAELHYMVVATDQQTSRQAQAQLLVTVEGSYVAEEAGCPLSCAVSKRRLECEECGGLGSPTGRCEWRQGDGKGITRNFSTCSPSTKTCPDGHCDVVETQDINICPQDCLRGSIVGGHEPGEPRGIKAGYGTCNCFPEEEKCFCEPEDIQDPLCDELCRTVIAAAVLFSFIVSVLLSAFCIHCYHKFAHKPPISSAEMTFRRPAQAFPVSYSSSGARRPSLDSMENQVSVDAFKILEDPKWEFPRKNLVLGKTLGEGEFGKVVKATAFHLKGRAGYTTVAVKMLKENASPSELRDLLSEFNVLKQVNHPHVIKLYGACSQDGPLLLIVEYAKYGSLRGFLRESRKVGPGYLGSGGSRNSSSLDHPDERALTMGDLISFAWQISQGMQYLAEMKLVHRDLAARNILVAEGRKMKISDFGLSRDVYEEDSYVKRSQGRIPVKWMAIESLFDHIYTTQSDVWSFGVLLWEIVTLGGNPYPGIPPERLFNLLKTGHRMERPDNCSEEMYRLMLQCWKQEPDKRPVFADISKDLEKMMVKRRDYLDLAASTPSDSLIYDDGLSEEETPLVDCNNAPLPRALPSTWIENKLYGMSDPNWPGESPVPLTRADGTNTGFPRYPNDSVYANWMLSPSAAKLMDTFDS

[7] = target: MAP kinase-activated protein kinase 2 (Homo sapiens) (UniProt P49137); assay: Inhibition of MAPKAPK2 at 1 uM
MAP kinase-activated protein kinase 2 (Homo sapiens), sequence (P49137 whole entry, looked up): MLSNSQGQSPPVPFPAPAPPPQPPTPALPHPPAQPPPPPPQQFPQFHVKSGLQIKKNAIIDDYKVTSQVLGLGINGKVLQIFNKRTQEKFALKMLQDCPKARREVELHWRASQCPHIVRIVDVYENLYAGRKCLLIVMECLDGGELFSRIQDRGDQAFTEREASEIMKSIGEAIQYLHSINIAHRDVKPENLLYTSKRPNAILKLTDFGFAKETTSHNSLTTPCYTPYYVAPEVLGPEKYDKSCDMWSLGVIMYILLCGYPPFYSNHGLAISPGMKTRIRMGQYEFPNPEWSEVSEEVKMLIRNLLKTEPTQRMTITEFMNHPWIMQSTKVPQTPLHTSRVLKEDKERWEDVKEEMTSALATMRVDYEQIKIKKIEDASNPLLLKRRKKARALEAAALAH

[8] = target: Glycogen synthase kinase-3 alpha (Homo sapiens) (UniProt P49840); assay: Inhibition of GSK3A at 1 uM; procedure, shortened: as §1
Glycogen synthase kinase-3 alpha (Homo sapiens), sequence (P49840 2-483 limits assumed): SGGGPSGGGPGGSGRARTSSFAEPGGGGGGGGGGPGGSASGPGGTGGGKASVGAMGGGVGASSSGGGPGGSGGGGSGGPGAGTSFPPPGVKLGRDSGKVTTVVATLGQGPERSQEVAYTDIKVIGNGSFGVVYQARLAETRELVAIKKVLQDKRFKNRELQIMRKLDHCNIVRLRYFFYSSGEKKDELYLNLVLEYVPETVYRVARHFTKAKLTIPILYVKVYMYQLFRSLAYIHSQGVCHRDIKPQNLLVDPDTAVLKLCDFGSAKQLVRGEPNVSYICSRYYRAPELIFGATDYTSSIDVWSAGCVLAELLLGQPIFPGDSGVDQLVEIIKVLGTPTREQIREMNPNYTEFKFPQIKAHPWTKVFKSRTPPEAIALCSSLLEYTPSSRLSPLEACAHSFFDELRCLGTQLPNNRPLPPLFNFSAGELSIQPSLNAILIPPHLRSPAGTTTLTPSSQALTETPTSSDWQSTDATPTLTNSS

[9] = target: Cyclin-dependent kinase-like 3 (Homo sapiens) (UniProt Q8IVW4); assay: Inhibition of CDKL3 at 1 uM
Cyclin-dependent kinase-like 3 (Homo sapiens), sequence (Q8IVW4 whole entry, looked up): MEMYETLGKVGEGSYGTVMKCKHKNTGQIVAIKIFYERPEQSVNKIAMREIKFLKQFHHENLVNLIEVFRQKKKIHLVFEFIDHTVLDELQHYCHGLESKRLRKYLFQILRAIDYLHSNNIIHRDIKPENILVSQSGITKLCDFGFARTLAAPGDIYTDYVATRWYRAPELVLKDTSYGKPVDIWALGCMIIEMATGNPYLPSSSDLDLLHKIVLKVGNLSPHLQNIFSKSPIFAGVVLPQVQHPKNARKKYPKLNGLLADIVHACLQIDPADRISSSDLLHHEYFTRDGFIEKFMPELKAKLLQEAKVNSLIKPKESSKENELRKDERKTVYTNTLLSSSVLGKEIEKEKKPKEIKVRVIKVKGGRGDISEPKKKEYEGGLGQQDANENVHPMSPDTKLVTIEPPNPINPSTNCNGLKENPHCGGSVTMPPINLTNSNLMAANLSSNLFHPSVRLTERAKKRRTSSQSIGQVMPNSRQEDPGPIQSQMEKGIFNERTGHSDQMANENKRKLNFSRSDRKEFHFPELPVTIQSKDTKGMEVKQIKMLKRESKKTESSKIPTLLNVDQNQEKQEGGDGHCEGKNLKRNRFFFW

[10] = target: T3, Serine/threonine-protein kinase TBK1 (Homo sapiens) (UniProt Q9UHD2); assay: Inhibition of TBK1 at 1 uM
T3 sequence (whole entry): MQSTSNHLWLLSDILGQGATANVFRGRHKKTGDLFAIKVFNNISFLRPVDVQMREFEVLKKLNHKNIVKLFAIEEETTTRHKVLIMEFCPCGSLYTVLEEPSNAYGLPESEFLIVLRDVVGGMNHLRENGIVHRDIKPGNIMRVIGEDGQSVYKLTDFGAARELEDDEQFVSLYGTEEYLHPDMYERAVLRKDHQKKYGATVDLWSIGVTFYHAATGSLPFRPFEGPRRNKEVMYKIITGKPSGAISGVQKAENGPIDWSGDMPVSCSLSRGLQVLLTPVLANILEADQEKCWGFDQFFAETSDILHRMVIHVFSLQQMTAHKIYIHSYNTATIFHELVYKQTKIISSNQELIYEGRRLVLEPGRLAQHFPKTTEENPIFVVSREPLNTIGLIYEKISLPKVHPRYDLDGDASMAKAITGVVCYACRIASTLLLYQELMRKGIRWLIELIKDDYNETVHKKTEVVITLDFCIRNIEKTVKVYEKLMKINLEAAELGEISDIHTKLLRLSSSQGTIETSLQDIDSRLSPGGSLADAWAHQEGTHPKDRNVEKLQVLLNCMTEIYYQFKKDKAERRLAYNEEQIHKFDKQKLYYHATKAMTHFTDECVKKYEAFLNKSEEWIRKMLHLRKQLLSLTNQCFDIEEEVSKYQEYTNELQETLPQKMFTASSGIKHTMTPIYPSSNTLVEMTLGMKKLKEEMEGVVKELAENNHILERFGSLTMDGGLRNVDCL

[11] = target: Ribosomal protein S6 kinase alpha-1 (Homo sapiens) (UniProt Q15418); assay: Inhibition of RPS6KA1 N-terminal domain1 at 1 uM
Ribosomal protein S6 kinase alpha-1 (Homo sapiens), sequence (Q15418 whole entry, the tested form may be a part): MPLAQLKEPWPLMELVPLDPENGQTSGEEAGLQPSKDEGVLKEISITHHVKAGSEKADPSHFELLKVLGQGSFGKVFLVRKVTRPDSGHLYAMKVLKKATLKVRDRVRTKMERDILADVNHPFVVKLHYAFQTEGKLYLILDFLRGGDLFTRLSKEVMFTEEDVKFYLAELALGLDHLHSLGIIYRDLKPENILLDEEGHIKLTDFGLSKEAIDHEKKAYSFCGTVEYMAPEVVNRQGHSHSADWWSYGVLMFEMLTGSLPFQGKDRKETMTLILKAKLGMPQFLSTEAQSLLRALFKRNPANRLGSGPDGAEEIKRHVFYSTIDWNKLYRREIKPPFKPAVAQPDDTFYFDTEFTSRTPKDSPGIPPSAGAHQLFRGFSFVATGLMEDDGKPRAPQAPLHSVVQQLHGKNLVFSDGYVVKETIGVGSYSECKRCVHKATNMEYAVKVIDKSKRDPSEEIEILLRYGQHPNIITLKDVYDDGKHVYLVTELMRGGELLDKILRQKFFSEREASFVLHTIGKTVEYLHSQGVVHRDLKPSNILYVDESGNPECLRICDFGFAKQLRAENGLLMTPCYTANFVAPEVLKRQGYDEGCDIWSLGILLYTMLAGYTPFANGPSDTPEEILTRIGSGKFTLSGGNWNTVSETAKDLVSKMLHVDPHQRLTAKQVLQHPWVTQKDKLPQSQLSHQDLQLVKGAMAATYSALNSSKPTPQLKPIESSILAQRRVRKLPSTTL

Tyrosine-protein kinase receptor Tie-1 (Homo sapiens), sequence (P35590 whole entry): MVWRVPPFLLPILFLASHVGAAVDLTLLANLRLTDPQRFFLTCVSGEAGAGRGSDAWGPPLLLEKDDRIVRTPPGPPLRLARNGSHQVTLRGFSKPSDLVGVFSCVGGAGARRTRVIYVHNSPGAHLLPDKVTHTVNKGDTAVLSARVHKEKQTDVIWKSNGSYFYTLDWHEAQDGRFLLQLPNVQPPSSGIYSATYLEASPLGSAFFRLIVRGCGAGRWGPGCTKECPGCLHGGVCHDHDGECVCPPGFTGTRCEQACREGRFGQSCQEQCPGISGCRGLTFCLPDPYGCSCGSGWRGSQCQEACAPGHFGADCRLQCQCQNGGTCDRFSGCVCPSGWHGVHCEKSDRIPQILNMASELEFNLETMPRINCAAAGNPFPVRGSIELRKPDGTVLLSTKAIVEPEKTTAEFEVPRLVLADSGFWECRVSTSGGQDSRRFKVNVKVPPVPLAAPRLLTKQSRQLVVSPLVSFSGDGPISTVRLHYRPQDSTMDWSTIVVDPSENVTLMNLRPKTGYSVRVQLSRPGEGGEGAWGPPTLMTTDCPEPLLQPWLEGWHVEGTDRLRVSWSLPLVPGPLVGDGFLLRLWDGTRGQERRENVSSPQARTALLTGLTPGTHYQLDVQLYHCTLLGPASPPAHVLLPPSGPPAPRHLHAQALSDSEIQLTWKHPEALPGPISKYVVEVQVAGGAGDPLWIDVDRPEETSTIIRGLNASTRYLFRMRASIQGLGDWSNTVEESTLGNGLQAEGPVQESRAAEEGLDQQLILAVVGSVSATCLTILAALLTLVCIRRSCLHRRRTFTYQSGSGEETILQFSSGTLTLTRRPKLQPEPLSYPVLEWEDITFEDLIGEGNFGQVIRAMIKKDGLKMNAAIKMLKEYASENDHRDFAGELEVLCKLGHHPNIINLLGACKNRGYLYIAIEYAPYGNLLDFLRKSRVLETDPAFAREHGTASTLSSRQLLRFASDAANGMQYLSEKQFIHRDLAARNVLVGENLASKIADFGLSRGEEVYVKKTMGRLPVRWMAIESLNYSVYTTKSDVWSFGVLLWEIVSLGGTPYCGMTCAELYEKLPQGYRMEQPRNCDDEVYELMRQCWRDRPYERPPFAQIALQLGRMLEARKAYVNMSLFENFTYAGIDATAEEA

SMILES	inhibition [1] [%]	inhibition [2] [%]	inhibition [3] [%]	inhibition [4] [%]	inhibition [5] [%]	inhibition [6] [%]	inhibition [7] [%]	inhibition [8] [%]	inhibition [9] [%]	inhibition [10] [%]	inhibition [11] [%]
CN1CCN(c2ccc(-c3cnc4c(c3)N(Cc3cc(F)ccc3F)CCN4)cn2)CC1	< 50	< 50	< 50	94	< 50	< 50	< 50	< 50	< 50	< 50	< 50
CC(=O)N1CCN(c2cc(-c3cnc4c(c3)N(Cc3cc(Cl)ccc3C(F)(F)F)CCN4)ccn2)CC1	< 50	< 50	< 50	< 50	< 50	< 50	< 50	< 50	< 50	< 50	< 50
CN1CCN(c2ccc(-c3cnc4c(c3)N(Cc3c(F)ccc(F)c3Cl)CCN4)cn2)CC1	< 50	72	< 50	< 50	< 50	< 50	< 50	< 50	< 50	< 50	< 50
FC(F)(F)c1ccc(Cl)cc1CN1CCNc2ncc(-c3ccnc(N4CCNCC4)c3)cc21	81	< 50	< 50	98	< 50	77	< 50	< 50	< 50	< 50	< 50
CN1CCN(c2ccc(-c3cnc4c(c3)N(Cc3cc(Cl)ccc3Cl)CCN4)cn2)CC1	< 50	< 50	< 50	90	< 50	< 50	< 50	< 50	< 50	< 50	< 50
O=C(c1ccc(-c2cnc3c(c2)N(Cc2cc(Cl)ccc2C(F)(F)F)CCN3)cc1)N1CCC(N2CCCC2)CC1	–	63	< 50	–	< 50	< 50	–	< 50	–	–	< 50
O=C(O)c1ccc(-c2cnc3c(c2)N(Cc2cc(Cl)ccc2C(F)(F)F)CCN3)cc1	–	< 50	< 50	–	< 50	< 50	–	< 50	–	–	< 50
CN1CCN(c2ccc(-c3cnc4c(c3)N(Cc3cc(Cl)ccc3C(F)(F)F)CCN4)cn2)CC1	< 50	< 50	< 50	91	< 50	< 50	< 50	< 50	< 50	< 50	< 50
O=C(c1ccc(-c2cnc3c(c2)N(Cc2cc(Cl)ccc2C(F)(F)F)CCN3)cc1)N1CCCCC1	–	< 50	< 50	–	< 50	< 50	–	< 50	–	–	< 50
COC1CCN(C(=O)c2ccc(-c3cnc4c(c3)N(Cc3cc(Cl)ccc3C(F)(F)F)CCN4)cc2)CC1	–	< 50	< 50	–	< 50	< 50	–	< 50	–	–	< 50
